Source: ChEMBL document CHEMBL4765320, “Identification and optimization of piperine analogues as neuroprotective agents for the treatment of Parkinson's disease via the activation of Nrf2/keap1 pathway” (Eur J Med Chem, 2020)
Calls of active or inactive are those of the source. The calls are words filed in the database; no cut-off is given here.

Assays:
PC-12 [1] = assay: Upregulation of HO-1 expression in rat PC-12 cell incubated for 24 hrs by Western blot analysis; assay type: functional
In short: (§1)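 PC12 cells treated with compound for 24 h; lysates resolved by SDS-PAGE, transferred to PVDF and probed for HO-1 and NQO1; band intensities quantified densitometrically. Mean ± SD of three independent experiments.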

Mus musculus [2] = assay: Neuroprotective activity against lesioned C57BL/6 mouse model of Parkinson's disease assessed as increase in number of TH positive cells at 50 to 100 mg/kg , po administered for 2 week before MPTP stimulation by Immuno histochemistry assays; assay type: functional; settings: dose 50-100 mg/kg, time 2 weeks
In short: (§2)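 Male 10-week-old C57BL/6 mice (20–23 g), n = 6/group. Prophylactic: oral compound (50 or 100 mg/kg in saline) 2 weeks, then MPTP-HCl 25 mg/kg i.p. in week 3. Therapeutic: MPTP-HCl 25 mg/kg i.p. 1 week, then oral 100 mg/kg 2 weeks. Saline vehicle. Pole/rotarod training last 3 days; TH immunohistochemistry on SNpc and striatum.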

PC-12 [3] = assay: Inhibition of H202-induced apoptosis in rat PC-12 cells assessed as necrotic cells at 100 uM after 24 hrs by Annexin-V-FITC/PI-staining based flow cytometric analysis (reference value: 0.33%); assay type: functional; parameters: scale not given: the % may be the effect or the level left
In short: (§3)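 PC12 cells seeded 2 × 10⁵/well for 24 h, pretreated 24 h with 12.5, 25, 50 or 100 µM compound, then given fresh medium containing 650 µM H2O2. Harvested cells washed in binding buffer, stained 5 min with Annexin V-FITC/PI, analysed by flow cytometry.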

Mus musculus [4] = assay: Neuroprotective activity against lesioned C57BL/6 mouse model of Parkinson's disease assessed as increase in expression of HO-1 and NQO1 at 50 to 100 mg/kg , po administered for 2 week before MPTP stimulation by western blotting assays; assay type: functional, organism-based; settings: Brain, dose 50-100 mg/kg, time 2.0 weeks
Mus musculus [5] = assay: Neuroprotective activity in lesioned C57BL/6 mouse model of Parkinson's disease assessed as increase in time spent on rotarod at 100 mg/kg, po administered for 2 week after MPTP stimulation by rotarod test; assay type: functional; settings: time 2 weeks; in short: as §2
PC-12 [6] = assay: Neuroprotective activity against H202-induced cell damage in rat PC-12 cells assessed as decrease in LDH content incubated at 12.5 to 25 uM for 24 hrs by Lactate dehydrogenase assay; assay type: functional, cell-based; settings: dose 12.5-25 µM
In short: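 PC12 cells seeded 1 × 10⁴/well for 24 h, pretreated with compound at several concentrations (12.5–100 µM range), then challenged with H2O2; LDH released into medium quantified as membrane-damage marker. Mean ± SD, three independent experiments.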

PC-12 [7] = assay: Upregulation of NQO1 expression in rat PC-12 cell incubated for 24 hrs by Western blot analysis; assay type: functional; in short: as §1
PC-12 [8] = assay: Inhibition of H202-induced apoptosis in rat PC-12 cells assessed as viable cells at 25 uM after 24 hrs by Annexin-V-FITC/PI-staining based flow cytometric analysis (reference value: 52.01%); assay type: functional; settings: read-out: Activity; in short: as §3
PC-12 [9] = assay: Inhibition of H202-induced apoptosis in rat PC-12 cells assessed as necrotic cells at 50 uM after 24 hrs by Annexin-V-FITC/PI-staining based flow cytometric analysis (reference value: 0.33%); assay type: functional; parameters: scale not given: the % may be the effect or the level left; in short: as §3
PC-12 [10] = assay: Inhibition of H202-induced apoptosis in rat PC-12 cells assessed as viable cells at 100 uM after 24 hrs by Annexin-V-FITC/PI-staining based flow cytometric analysis (reference value: 52.01%); assay type: functional; settings: read-out: Activity; in short: as §3
PC-12 [11] = assay: Neuroprotective activity against H2O2-induced cytotoxicity in rat PC-12 cells assessed as cell viability at 100 uM pretreated for 24 hrs followed by H2O2 challenge and measured after 24 hrs by MTT assay (reference value: 52.81 +/- 6%); assay type: functional, cell-based; settings: time 48.0 hrs
PC-12 [12] = assay: Inhibition of H202-induced apoptosis in rat PC-12 cells assessed as viable cells at 50 uM after 24 hrs by Annexin-V-FITC/PI-staining based flow cytometric analysis (reference value: 52.01%); assay type: functional; settings: read-out: Activity; in short: as §3
PC-12 [13] = assay: Inhibition of H202-induced apoptosis in rat PC-12 cells assessed as late apoptotic cells at 25 uM after 24 hrs by Annexin-V-FITC/PI-staining based flow cytometric analysis (reference value: 32.5%); assay type: functional; parameters: scale not given: the % may be the effect or the level left; in short: as §3
PC-12 [14] = assay: Neuroprotective activity against H2O2-induced cytotoxicity in rat PC-12 cells assessed as cell viability at 12.5 uM pretreated for 24 hrs followed by H2O2 challenge and measured after 24 hrs by MTT assay (reference value: 52.81 +/- 6%); assay type: functional; settings: time 48 hrs, read-out: Activity
PC-12 [15] = assay: Inhibition of H202-induced apoptosis in rat PC-12 cells assessed as viable cells at 12.5 uM after 24 hrs by Annexin-V-FITC/PI-staining based flow cytometric analysis (reference value: 52.01%); assay type: functional; settings: read-out: Activity; in short: as §3
PC-12 [16] = assay: Cytoprotection activity against H2O2-induced rat PC12-shNrf2-2 cell assessed as cell viability at 12.5 to 100 uM pretreated for 24 hrs followed by H2O2 challenge and measured after 24 hrs by MTT assay; assay type: functional, cell-based; settings: dose 12.5-100 µM, time 48.0 hrs
In short: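 PC12 lines made by lentiviral shRNA against rat Nrf2 (shNrf2-2) or scrambled control (shNT), selected with 0.5 mg/mL G418, knockdown confirmed by Western blot. Pretreated 24 h with 12.5, 25.0, 50.0 or 100 µM compound, then H2O2 for 24 h; viability by MTT; mean ± SD, three independent experiments.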

PC-12 [17] = assay: Inhibition of H202-induced apoptosis in rat PC-12 cells assessed as late apoptotic cells at 100 uM after 24 hrs by Annexin-V-FITC/PI-staining based flow cytometric analysis (reference value: 32.5%); assay type: functional; parameters: scale not given: the % may be the effect or the level left; in short: as §3
[18] = target: T1, Nuclear factor erythroid 2-related factor 2 (Homo sapiens) (UniProt Q16236); assay: Activation of Nrf2 in human HepG2-ARE-C8 cells assessed as fold change at 12.5 uM measured after 12 hrs by luciferase reporter gene assay relative to control; assay type: cell-based; settings: filed as activator
T1 sequence (whole entry): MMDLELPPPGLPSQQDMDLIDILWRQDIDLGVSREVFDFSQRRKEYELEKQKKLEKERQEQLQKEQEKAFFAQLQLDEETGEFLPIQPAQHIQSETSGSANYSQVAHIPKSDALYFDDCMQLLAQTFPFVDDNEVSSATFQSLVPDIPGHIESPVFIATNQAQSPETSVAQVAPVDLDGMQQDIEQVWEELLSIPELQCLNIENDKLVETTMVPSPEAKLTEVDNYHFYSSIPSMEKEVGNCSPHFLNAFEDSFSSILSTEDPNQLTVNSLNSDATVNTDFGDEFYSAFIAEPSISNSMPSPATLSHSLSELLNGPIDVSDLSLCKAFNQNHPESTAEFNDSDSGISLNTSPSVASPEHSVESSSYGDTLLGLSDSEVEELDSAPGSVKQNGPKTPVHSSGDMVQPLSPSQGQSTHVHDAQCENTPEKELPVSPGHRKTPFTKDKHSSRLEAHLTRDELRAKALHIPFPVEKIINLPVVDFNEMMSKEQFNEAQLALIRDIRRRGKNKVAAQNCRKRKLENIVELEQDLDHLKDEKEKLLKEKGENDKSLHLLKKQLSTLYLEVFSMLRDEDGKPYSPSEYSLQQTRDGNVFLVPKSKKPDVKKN

With `COc1ccccc1/C=C/C=C/C(=O)N1CCCCC1` the Activity (PC-12 [1]) was “Active”, the Activity (Mus musculus [2]) was 30.7% and the Activity (PC-12 [3]) was 0.57%. The Activity (Mus musculus [4]) was “Active”, the Time (Mus musculus [5]) was 189.5 s and the Activity (PC-12 [6]) was “Active”. For the same molecule, the Activity (PC-12 [7]) was “Active”, the viability at 25 µM (PC-12 [8]) was 69% and the Activity (PC-12 [9]) was 0.26%. For the same molecule, the viability at 100 µM (PC-12 [10]) was 58%, the Activity (PC-12 [11]) was “Active” and the viability at 50 µM (PC-12 [12]) was 74.8%. For the same molecule, the Activity (PC-12 [13]) was 18.04%, the viability at 12.5 µM (PC-12 [14]) was 88.8% and the viability at 12.5 µM (PC-12 [15]) was 61.4%. The Activity (PC-12 [16]) was “inactive”, the Activity (PC-12 [17]) was 29.28% and the fold change (FC) [18] was 3.
